PubChem BioAssay
Activity calls are given as the source filed them.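 How the source made its calls, unless noted: active means visual image review flags a hit and inhibition of aggregation exceeds 20%; inconclusive means visual hit but inhibition at or below 20%; inactive means no hit on visual image review.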

Legend:
[1] = inhibitors of TNFa-induced NFkB p65 translocation, primary screen, imaging, HUVEC, MLSMR starter and 10KST1 sets (AID 438;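 active means inhibition above 20% together with a positive visual image hit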;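 further: compound added about 3h40 before a 20 min TNFalpha stimulation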;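 on inhibition: signal is the nuclear over cytoplasmic p65 intensity ratio per well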); settings: HUVEC TNFa-induced p65 nuclear translocation; cell count: measured here: nuclei count (cytotoxicity indicator), at 2.08 µM; inhibition: at 2 µM, stronger effect = higher value, 0% TNFa-plus-vehicle, 100% no-TNFa wells
[2] = inhibitors of mutant huntingtin aggregation, primary screen, imaging, exon1htt(103Q)mCFP cells, high-content imaging (AID 483); settings: exon1htt(103Q)mCFP cell line, aggregate imaging, at 2 µM; inhibition of aggregation: stronger effect = higher value; nuclei count: measured here: cell count, toxicity;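 further: compound exposure lasted 3 days before fixation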;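 on nuclei count: percent of the per-plate median nuclei count of sample wells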
[3] = inhibitors of E-selectin induction by TNFa, primary screen, imaging, HUVEC, immunofluorescence, MLSMR starter and 10KST1 sets (AID 487;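 active means visually confirmed hit in the image check and inhibition above 20%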;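 on inhibition: signal is fraction of cell area covered by stained E-selectin grains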;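 on nuclei count: 100% = median nuclei count of all wells on the same plate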); settings: HUVEC TNFalpha-induced E-selectin immunofluorescence imaging, at 2 µM; inhibition: stronger effect = higher value; nuclei count: measured here: cell number, toxicity
[4] = molecular target: Voltage-gated potassium channel subunit beta-2 (Rattus norvegicus) (UniProt P62483); test: KvBeta enzyme negative modulators, primary screen, biochemical, NADPH fluorescence (AID 622;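 active means fluorescence slope higher than the sample average by over 3 SD, cut at about -0.22 in these data, passing the limit was not always enough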;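 further: slope of raw intensity against log time taken from 70 to 1610 s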); settings: recombinant KvBeta, 4-cyanobenzaldehyde reduction, at 10 µM, stronger effect = higher value
Chain of Voltage-gated potassium channel subunit beta-2 (Rattus norvegicus) (P62483 whole entry, looked up): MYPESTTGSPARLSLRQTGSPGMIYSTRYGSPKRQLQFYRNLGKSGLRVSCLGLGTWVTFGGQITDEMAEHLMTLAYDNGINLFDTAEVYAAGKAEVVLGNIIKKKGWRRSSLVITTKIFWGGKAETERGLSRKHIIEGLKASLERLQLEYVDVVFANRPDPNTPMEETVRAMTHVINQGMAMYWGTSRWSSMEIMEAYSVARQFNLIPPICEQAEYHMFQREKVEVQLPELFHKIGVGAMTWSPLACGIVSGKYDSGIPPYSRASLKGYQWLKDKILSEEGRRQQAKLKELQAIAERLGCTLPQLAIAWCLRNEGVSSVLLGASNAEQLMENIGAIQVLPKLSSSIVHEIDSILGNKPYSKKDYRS

[5] = molecular target: Voltage-gated potassium channel subunit beta-2 (Rattus norvegicus) (UniProt P62483); test: KvBeta positive modulators, primary screen, biochemical, NADPH fluorescence (AID 623;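 active means NADPH fluorescence slope more negative than the mean of all samples by about 3 SD, 99.7% confidence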;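 further: fluorescence intensity change per second fitted from 20 to 320 s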); settings: Recombinant KvBeta, NADPH fluorescence decrease slope, 10 min; at 10 µM; stronger effect = lower value
[6] = molecular target: Muscarinic acetylcholine receptor M4 (Homo sapiens) (UniProt P08173); test: compounds altering M4/GIRK thallium flux, either direction, primary screen, M4 allosteric agonist project, cell-based, HEK293 M4/GIRK, BTC-AM (AID 625;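 active means fluorescence slope after compound addition differing from the mean of all tested samples at 99.7% confidence, mostly higher but some lower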;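 further: thallium influx through GIRK channels coupled to M4 in HEK293 cells with BTC-AM dye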); settings: at 10 µM, actives lie on both sides
Chain of Muscarinic acetylcholine receptor M4 (Homo sapiens) (P08173 whole entry, looked up): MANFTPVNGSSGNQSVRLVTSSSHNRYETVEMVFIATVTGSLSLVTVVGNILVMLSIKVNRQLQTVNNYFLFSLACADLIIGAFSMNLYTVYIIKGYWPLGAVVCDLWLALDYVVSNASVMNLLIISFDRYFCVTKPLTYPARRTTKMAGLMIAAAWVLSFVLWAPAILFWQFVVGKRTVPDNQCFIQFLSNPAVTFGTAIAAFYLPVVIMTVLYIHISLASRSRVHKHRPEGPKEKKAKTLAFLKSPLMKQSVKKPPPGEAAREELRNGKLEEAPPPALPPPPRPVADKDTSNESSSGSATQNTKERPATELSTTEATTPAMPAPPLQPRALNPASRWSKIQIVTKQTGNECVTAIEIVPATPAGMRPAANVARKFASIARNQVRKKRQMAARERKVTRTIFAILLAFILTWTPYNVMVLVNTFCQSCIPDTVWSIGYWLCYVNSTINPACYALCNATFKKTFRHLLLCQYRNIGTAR
How it was run: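 Material: M4/GIRK1/GIRK2 stable HEK293 cell line. Medium: pH 7.3 thallium assay buffer. Dosing: single compound concentration, 10 µM final. Schedule: 1 h dye loading, 2 min kinetic read. Measured by: kinetic fluorescence with BTC-AM dye. Read-out: post-addition slope, 15–24 s, of baseline-normalized fluorescence. Benchmarks: carbachol and DMSO controls.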

[7] = inhibitors of Sendai virus-induced IRF3 signaling, primary screen, TLR/RLR signaling modifier project, cell-based, Sendai virus stimulus, luciferase, 10K MLSCN set (AID 602276;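 active means inhibition at or above 50% at 10 µM; inactive means inhibition below 50%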;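 further: firefly luciferase from ISG56 promoter only with Renilla not read in this screen; 0% = Sendai virus plus DMSO and 100% = medium plus DMSO without virus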); settings: HEK293 RL24 IRF3 luciferase reporter, at 10 µM, stronger effect = higher value
[8] = inhibitors of poly I:C-induced TLR3 signaling, primary screen, cell-based, poly I:C stimulus, luciferase, 10K MLSCN set (AID 602277;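 active means inhibition of the reporter signal at or above 50%; inactive means inhibition below 50%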); settings: HEK293-TLR3 RL24 IRF3 luciferase reporter, at 10 µM, stronger effect = higher value

SMILES	cell count [1]	inhibition [1]	inhibition of aggregation [2]	nuclei count [2] [%]	inhibition [3]	nuclei count [3] [%]	fluorescence slope [4]	NADPH fluorescence slope [5]	fluorescence slope [6]	inhibition [7]	inhibition [8]
CC(C)NC(=O)c1ccccc1NC(=O)c1ccccc1N(C)S(C)(=O)=O	554	25% (inactive)	6.8% (inactive)	104	-155% (inactive)	101	-0.456 (inactive)	-5.7e-05 (inactive)	0.00572 (inactive)	10.6% (inactive)	13.7% (inactive)
CCCCn1nnnc1SCC(=O)N1CCN(C(=O)c2ccco2)CC1	247	2.6% (inactive)	22.3% (inactive)	72.2	15.1% (inactive)	83.9	-0.463 (inactive)	-3e-05 (inactive)	0.00637 (inactive)	7.65% (inactive)	15.6% (inactive)
CCOC(=O)c1[nH]nc(-c2c(O)cc(C)cc2O)c1-c1csc(C)n1	495	-16.3% (inactive)	-2.1% (inactive)	87.5	56.2% (inactive)	61.3	-0.453 (inactive)	-0.000313 (inactive)	0.00535 (inactive)	-7.71% (inactive)	-0.807% (inactive)
N#Cc1nc(-c2cccs2)oc1NCc1ccc(Cl)cc1	341	-8.1% (inactive)	19.1% (inactive)	98.9	47.2% (inactive)	106	-0.526 (inactive)	-2e-05 (inactive)	0.00571 (inactive)	18.3% (inactive)	10.5% (inactive)
Cc1cc(C)cc(NS(=O)(=O)c2ccc3[nH]cc(C(=O)NCc4ccco4)c(=O)c3c2)c1	416	1.5% (inactive)	3.8% (inactive)	99.9	-19.7% (inactive)	97.7	-0.57 (inactive)	-4.7e-05 (inactive)	0.00555 (inactive)	39.5% (inactive)	49.1% (inactive)
Cc1ccc(-c2cc(C(F)F)nc(NCc3cccnc3)n2)cc1	590	-26.5% (inactive)	-44.3% (inactive)	81.9	-97.8% (inactive)	118	-0.467 (inactive)	-1.4e-06 (inactive)	0.00586 (inactive)	7% (inactive)	-13.6% (inactive)
CC1CCN(S(=O)(=O)c2ccc(S(=O)(=O)NCC(=O)C(C)(C)C)cc2)CC1	528	-14.7% (inactive)	-10.2% (inactive)	113	-189% (inactive)	166	-0.571 (inactive)	-7.1e-05 (inactive)	0.00717 (inactive)	0.588% (inactive)	9.79% (inactive)
Cc1cnn(C(=S)NCc2ccco2)c1	465	-13.6% (inactive)	17.2% (inactive)	94.5	-15.2% (inactive)	99.9	-0.49 (inactive)	-3.2e-05 (inactive)	0.0043 (inactive)	6.4% (inactive)	1.55% (inactive)
O=C(COc1ccc2c(c1)OCO2)NC12CC3CC(CC(C3)C1)C2	337	-3.7% (inactive)	1.3% (inactive)	91.5	-142% (inactive)	99.1	-0.411 (inactive)	-4.1e-05 (inactive)	0.00898 (inactive)	-38.5% (inactive)	-35.6% (inactive)
COCCn1c(N)c(C(=O)Nc2sc3c(c2C(=O)OC)CCCC3)c2nc3ccccc3nc21	670	14.9% (inactive)	21.8% (inactive)	84.1	5.1% (inactive)	100	-0.57 (inactive)	4.8e-06 (inactive)	0.00595 (inactive)	19.4% (inactive)	9.11% (inactive)
Cc1cccc(N(C)C(=O)c2coc(=O)c3ccccc23)c1	199	-0.8% (inactive)	-9.3% (inactive)	105	-1.9% (inactive)	104	-0.563 (inactive)	1.4e-05 (inactive)	0.00467 (inactive)	14.1% (inactive)	26.6% (inactive)
O=C(CCn1c(=O)sc2ccccc21)Nc1cccnc1	572	-7.6% (inactive)	20.2% (inactive)	81.9	-11.2% (inactive)	110	-0.443 (inactive)	0.000131 (inactive)	0.00603 (inactive)	8.62% (inactive)	10.8% (inactive)
CCNC(=O)CC1C(=O)N(c2ccccc2)C(=O)N1Cc1ccc(OC)cc1 (stereo not drawn)	442	5.9% (inactive)	-1.6% (inactive)	69.1	-289% (inactive)	92.6	-0.567 (inactive)	2e-05 (inactive)	0.00553 (inactive)	14.5% (inactive)	21.8% (inactive)
CC1CCCC(NC(=O)CN2CCN(Cc3ccc(Cl)cc3)C2=O)C1C (stereo not drawn)	512	-6% (inactive)	-24.6% (inactive)	58.8	-27.1% (inactive)	98	-0.553 (inactive)	-3.7e-05 (inactive)	0.00646 (inactive)	14.7% (inactive)	20.9% (inactive)
Cc1cc(C)cc(NC(=O)N2CCC(c3nc4ccccc4o3)CC2)c1	405	7.5% (inactive)	-19.5% (inactive)	94.7	-66.7% (inactive)	110	-0.494 (inactive)	0.00013 (inactive)	0.00524 (inactive)	13.6% (inactive)	18.7% (inactive)
CC(Sc1nnc(-c2cc3ccccc3o2)n1-c1ccccc1)C(=O)O (stereo not drawn)	613	0.8% (inactive)	14.7% (inactive)	105	-223% (inactive)	108	-0.585 (inactive)	-5.2e-05 (inactive)	0.00554 (inactive)	21.2% (inactive)	39.8% (inactive)
CN(C)C(=O)C12CCC(C)(c3nc4ccccc4nc31)C2(C)C (stereo not drawn)	504	-6.5% (inactive)	-24% (inactive)	97	-59.3% (inactive)	112	-0.492 (inactive)	-2e-05 (inactive)	0.00404 (inactive)	-7.12% (inactive)	-15.4% (inactive)
O=C(Cc1ccc(S(=O)(=O)N2CCCC2)s1)Nc1nc2c(s1)CCCC2	577	22.2% (inactive)	25.3% (inactive)	94.3	18.1% (inactive)	71.4	-0.574 (inactive)	-5.6e-05 (inactive)	0.00565 (inactive)	-11% (inactive)	-53.9% (inactive)
Cc1cccc(N(CC(N)=O)S(C)(=O)=O)c1C	369	-5.2% (inactive)	6.8% (inactive)	100	-129% (inactive)	122	-0.551 (inactive)	-0.000105 (inactive)	0.00412 (inactive)	11% (inactive)	14.1% (inactive)
COc1ccc(-c2cc(C(F)(F)F)nc(SCC(=O)NCc3ccco3)n2)cc1OC	614	-9.9% (inactive)	-5.9% (inactive)	94	-20.4% (inactive)	103	-0.304 (inactive)	-1.1e-05 (inactive)	0.00529 (inactive)	24.6% (inactive)	23.2% (inactive)
O=C(NCc1ccc(F)cc1)c1cc(-c2ccco2)on1	330	-17.6% (inactive)	18.1% (inactive)	92	29.3% (inactive)	102	-0.46 (inactive)	-5.1e-05 (inactive)	0.00521 (inactive)	-17.1% (inactive)	-42.6% (inactive)
CCOC(=O)c1sc2ncn(/N=C/N(C)C)c(=O)c2c1C	415	-2.7% (inactive)	40.3% (active)	72.6	20.9% (inactive)	85.9	-0.385 (inactive)	6.4e-06 (inactive)	0.00524 (inactive)	5.64% (inactive)	6.76% (inactive)
CCN(CC(=O)NC(=O)NCc1ccco1)Cc1nc2ccccc2c(=O)[nH]1	407	-20.9% (inactive)	-36.6% (inactive)	97.9	63.7% (active)	68.4	-0.561 (inactive)	-5.5e-05 (inactive)	0.0066 (inactive)	15.7% (inactive)	15% (inactive)
Cc1ccc(S(=O)(=O)c2nc(-c3ccco3)oc2SCC(=O)NCC2CCCO2)cc1 (stereo not drawn)	822	-8% (inactive)	4% (inactive)	104	-16.1% (inactive)	109	-0.458 (inactive)	-4.2e-05 (inactive)	0.00374 (inactive)	15.8% (inactive)	18.5% (inactive)
COc1ccc(-c2cc(C(F)F)n3ncc(C(=O)NCC4CCCO4)c3n2)cc1 (stereo not drawn)	244	4.7% (inactive)	-15.8% (inactive)	78.7	-51% (inactive)	108	-0.000811 (active)	-2.9e-05 (inactive)	0.00542 (inactive)	20.7% (inactive)	11.4% (inactive)
Cc1cccc2cc(C(c3nnnn3C(C)(C)C)N3CCN(C(=O)c4ccco4)CC3)c(=O)[nH]c12 (stereo not drawn)	283	-1.9% (inactive)	-6.7% (inactive)	96.1	-29.9% (inactive)	88.4	-0.439 (inactive)	-5.7e-05 (inactive)	0.00557 (inactive)	13.4% (inactive)	16% (inactive)
COc1ccc(-c2nn3c(-c4ccncc4)nnc3s2)cc1OC	562	5.4% (inactive)	-7.4% (inactive)	90.8	24.6% (inactive)	105	-0.42 (inactive)	-0.000356 (inactive)	0.00419 (inactive)	19.4% (inactive)	24.2% (inactive)
CC(C)=CC/C=C1\CCC(C(=O)O)C(C(=O)O)C1 (stereo not drawn)	661	-6.8% (inactive)	-3.8% (inactive)	116	-30.8% (inactive)	100	-0.52 (inactive)	-1.4e-05 (inactive)	0.00515 (inactive)	15.6% (inactive)	13.1% (inactive)
